Laboratory results published in ChEMBL document CHEMBL1121595, “Fluoroprostaglandins: synthesis and biological evaluation of the methyl esters of (+)-12-fluoro-, (-)-ent-12-fluoro-, (+)-15-epi-fluoro-, and (-)-ent-15 epi-12-fluoroprostaglandin F2 alpha” (1980).

Legend:
Cricetinae gen. sp. [1] = test: The compound was evaluated for the hamster uterine contraction.; format: functional, Cricetulus griseus
Gerbillinae = test: The compound was evaluated for the gerbil colon contraction.; format: functional
Cricetinae gen. sp. [2] = test: The compound was evaluated for the antifertility activity in hamster.; format: functional
How it was run: (§1)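 Pregnant hamsters (80–90 g), ten per compound, mated one male per female. A single subcutaneous dose in ethanol was given on day 5 of pregnancy. The minimum effective dose is the lowest dose per hamster per day that leaves no pregnancies in the group of ten. Relative potency was derived by comparing this dose with that of natural PGF2α.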

Cricetinae gen. sp. [3] = test: The compound was evaluated for the antifertility activity in hamster; no activity observed at 50 ug; format: functional, organism-based; conditions: Cricetulus griseus; how it was run: as §1

SMILES | relative potency (Cricetinae gen. sp. [1]) | relative potency (Gerbillinae) | relative potency (Cricetinae gen. sp. [2]) | MED (Cricetinae gen. sp. [3])
CCCCC[C@H](O)/C=C/[C@@]1(F)[C@H](O)C[C@H](O)[C@@H]1C/C=C\CCCC(=O)OC | 0.28 | 0.001 | 12.5 | 
CCCCC[C@H](O)/C=C/[C@@]1(F)[C@H](C/C=C\CCCC(=O)OC)[C@H](O)C[C@@H]1O | 0.0002 | 0.0002 |  | No activity observed at 50 ug
CCCCC[C@@H](O)/C=C/[C@@]1(F)[C@H](O)C[C@H](O)[C@@H]1C/C=C\CCCC(=O)OC | 0.022 | 0.011 | 1 | 
CCCCC[C@H](O)/C=C/[C@@]1(F)[C@H](O)C[C@H](O)[C@@H]1C/C=C\CCCC(=O)O | 0.65 | 0.23 | 25 | 
CCCCC[C@@H](O)/C=C/[C@@]1(F)[C@H](C/C=C\CCCC(=O)OC)[C@H](O)C[C@@H]1O | 0.004 | 0.001 | 0.17 | 
